In ChEMBL document CHEMBL2396654, “Discovery, synthetic methodology, and biological evaluation for antiphotoaging activity of bicyclic[1,2,3]triazoles: in vitro and in vivo studies” (2013) one finds viability and Activity data, which are given here for 25 compounds.

Test [1] can be described thus: Antiphotoaging activity in HDF assessed as protection against 6 J/cm'2 UVA-induced reduction of cell survival at 5 uM treated 4 hrs before UVA irradiation measured after 24 hrs by MTT assay relative to control. The test is classed as functional. To be noted: Homo sapiens, light or radiation study, read-out: Survival. Summed up: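 Normal human dermal fibroblasts (passages 5–10) seeded at 10 000 cells/well, grown overnight, exposed to compound at 5 μM for 4 h, then rinsed and irradiated in PBS with 6 J/cm2 UVA (365 nm lamp, 4.762 mW/cm2), after which medium was restored. After 24 h, MTT added for 2 h at 37 °C; formazan dissolved in DMSO, OD 540 nm. Reported as mean ± SD; three independent experiments, triplicate.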
A general note: Tetrazolium assays rely on reduction of a dye to a coloured formazan, in cell work by metabolically active cells.

For test [2], the system named is HDF. Briefly: Antiphotoaging activity in HDF assessed as protection against 6 J/cm'2 UVA-induced increase of MMP-1 protein expression treated 4 hrs before UVA irradiation by Western blot analysis. The test is classed as functional. As to conditions: Homo sapiens. Summed up:
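Fibroblasts pretreated with 5 μM, then given 6 J/cm2 UVA. Lysed in ice-cold RIPA with protease and phosphatase inhibitors; protein measured by Bradford. Immunoblot with rabbit monoclonal anti-MMP-1, actin as loading control. HRP secondary, chemiluminescence detection, densitometry. Three independent experiments.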
On the technique in general: Immunoblotting shows a protein as a band on a membrane.

For test [3], the system named is HDF. Briefly: Antiphotoaging activity in HDF assessed as increase of 6 J/cm'2 UVA-induced mitochondrial membrane potential treated 4 hrs before UVA irradiation using DiOC6 staining by flow cytometry. It is filed as functional. To be noted: Homo sapiens. In outline:
(§1)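 Normal fibroblasts (passages 5–10) pretreated 4 h at 5 μM or at various concentrations, then 6 J/cm2 UVA given in PBS (365 nm lamp, 4.762 mW/cm2) or sham-irradiated. Cells trypsinized, pelleted, stained with DiOC6 30 min at room temperature, washed, resuspended in PBS. Read at once by flow cytometry, FL-1 530/30 nm. Three independent experiments.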

The subject of test [4] is HDF. Briefly: Effect on COL1alpha1 mRNA expression in HDF by quantitative RT-PCR analysis. The test is classed as functional. To be noted: Homo sapiens. In outline:
(§2)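 Fibroblasts treated with compound alone, UVA alone, or both. Total RNA extracted with Trizol; 2 μg reverse-transcribed. SYBR Green real-time qPCR with 0.3 μM each primer and 100 ng cDNA. GAPDH listed among the amplified genes.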

Test [5] concerns HDF. Briefly: Effect on senescence-associated-beta-gal expression in HDF using 5-bromo-4-chloro-3-indoyl-beta-galactoside staining by microscopic analysis. As to conditions: Homo sapiens. It is filed as functional.
Test [6] concerns HDF. Briefly: Antiphotoaging activity in HDF assessed as reduction of 6 J/cm'2 UVA-induced senescence-associated-beta-gal positive cells treated 4 hrs before UVA irradiation using 5-bromo-4-chloro-3-indoyl-beta-galactoside staining by microscopic analysis. The test is classed as functional. As to conditions: Homo sapiens.
Test [7] concerns HDF. Briefly: Antiphotoaging activity in HDF assessed as protection against 6 J/cm'2 UVA-induced reduction of TIMP-1 mRNA expression treated 4 hrs before UVA irradiation by quantitative RT-PCR analysis. It is filed as functional. To be noted: Homo sapiens. Summed up:
as §2

Test [8] relates to HDF. Briefly: Effect on MMP-1 mRNA expression in HDF by quantitative RT-PCR analysis. It is filed as functional. As to conditions: Homo sapiens. In outline: as §2
For test [9], the system named is HDF. Briefly: Antiphotoaging activity in HDF assessed as protection against 6 J/cm'2 UVA-induced reduction of cell proliferation at 1 to 5 uM measured after 24 hrs by irradiation by MTT assay. It is filed as functional. To be noted: Homo sapiens, TDE = time-dependent effect. In outline:
(§3)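 Fibroblasts seeded at 10 000 cells/well and left overnight. Pretreated with 0, 1, 2.5 or 5 μM for 2 or 4 h, then given 6 J/cm2 UVA in PBS; medium added back. After 24 h, MTT 2 h at 37 °C, formazan dissolved in DMSO, OD read at 540 nm. Three independent experiments.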

The subject of test [10] is HDF. Briefly: Effect on elastin mRNA expression in HDF by quantitative RT-PCR analysis. It is filed as functional. To be noted: Homo sapiens. In outline:
as §2

The species entered for test [11] is Mus musculus. Briefly: Antiphotoaging activity in ICR mouse assessed as reduction of 3 J/cm'2 UVA-induced epidermal hypertrophy at 0.5 gram per square in dorsal skin immediately after UVA irradiation 3 times a week for up to 12 weeks. The test is classed as functional, organism-based. Summed up:
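Female ICR mice, six weeks old, n = 4 per group, dorsal skin shaved. Given 3 J/cm2 UVA (4.762 mW/cm2), then 0.1% emulsion (Tefose 63 base) applied topically at 0.5 g per square right after irradiation. Done three times weekly for up to 12 weeks (total 108 J/cm2). Skin taken after final irradiation for histology.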

For test [12], the system named is HDF. Briefly: Antiphotoaging activity in HDF assessed as protection against 6 J/cm'2 UVA-induced reduction of elastin mRNA expression treated 4 hrs before UVA irradiation by quantitative RT-PCR analysis. It is filed as functional. To be noted: Homo sapiens. In outline: as §2
For test [13], the system named is HDF. Briefly: Antiphotoaging activity in HDF assessed as protection against 6 J/cm'2 UVA-induced reduction of fibronectin mRNA expression treated 4 hrs before UVA irradiation by quantitative RT-PCR analysis. The test is classed as functional. To be noted: Homo sapiens. Summed up:
as §2

Test [14] deals with HDF. Briefly: Antiphotoaging activity in HDF assessed as protection against 6 J/cm'2 UVA-induced reduction of COL1alpha1 mRNA expression treated 4 hrs before UVA irradiation by quantitative RT-PCR analysis. It is filed as functional. To be noted: Homo sapiens. In outline:
as §2

The subject of test [15] is HDF. Briefly: Effect on mitochondrial membrane potential in HDF at 5 uM after 4 hrs using DiOC6 staining by flow cytometry. The test is classed as functional. As to conditions: Homo sapiens. In outline:
as §1
(Flow cytometry measures light scatter and fluorescence of single cells or particles in a stream.)

For test [16], the system named is HDF. Briefly: Antiphotoaging activity in HDF assessed as protection against 6 J/cm'2 UVA-induced reduction of ATP level at 5 uM treated 4 hrs before UVA irradiation by bioluminescent assay. The test is classed as functional. As to conditions: Homo sapiens. Summed up: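 Fibroblasts exposed 4 h to compound at 5 μM, then irradiated with 6 J/cm2 UVA in PBS. Cells lysed at once and debris spun off. Supernatant ATP measured by luciferin–luciferase bioluminescence. Expressed as percent of unirradiated, untreated control. Three independent experiments.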

Test [17] deals with HDF. Briefly: Effect on TIMP-1 mRNA expression in HDF by quantitative RT-PCR analysis. It is filed as functional. As to conditions: Homo sapiens. Summed up: as §2
The subject of test [18] is HDF. Briefly: Effect on fibronectin mRNA expression in HDF by quantitative RT-PCR analysis. As to conditions: Homo sapiens. It is filed as functional. In outline:
as §2

Test [19] deals with HDF. Briefly: Antiphotoaging activity in HDF assessed as protection against 6 J/cm'2 UVA-induced increase of MMP-1 mRNA expression treated 4 hrs before UVA irradiation by quantitative RT-PCR analysis. It is filed as functional. To be noted: Homo sapiens. Summed up: as §2
The test system of test [20] is HDF. Briefly: Effect on procollagen 1 type 1 mRNA expression in HDF by quantitative RT-PCR analysis. The test is classed as functional. As to conditions: Homo sapiens. Summed up: as §2
In test [21] the test system is HDF. Briefly: Antiphotoaging activity in HDF assessed as protection against 6 J/cm'2 UVA-induced reduction of cell proliferation treated 2 to 4 hrs before UVA irradiation measured after 24 hrs by MTT assay. It is filed as functional. As to conditions: Homo sapiens. In outline:
as §3

For test [22], the system named is HDF. Briefly: Antiphotoaging activity in HDF assessed as reduction of 6 J/cm'2 UVA-induced ROS production treated 4 hrs before UVA irradiation using DCFH-DA staining by flow cytometry. It is filed as functional. As to conditions: Homo sapiens. In outline: (§4)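 Fibroblasts treated 4 h at 5 μM or at various concentrations, then exposed to 6 J/cm2 UVA in PBS (365 nm peak) or sham-irradiated. Loaded with DCFH-DA 10 μM for 30 min at 37 °C. DCF fluorescence read by flow cytometry on FL-1. Three independent experiments.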

In test [23] the test system is HDF. Briefly: Antiphotoaging activity in HDF assessed as protection against 6 J/cm'2 UVA-induced reduction of procollagen 1 type 1 mRNA expression treated 4 hrs before UVA irradiation by quantitative RT-PCR analysis. As to conditions: Homo sapiens. It is filed as functional. Summed up:
as §2

For test [24], the system named is HDF. Briefly: Effect on ROS production in HDF at 5 uM after 4 hrs using DCFH-DA staining by flow cytometry. It is filed as functional. As to conditions: Homo sapiens. In outline:
as §4

Structures are written as SMILES. Calls of active or inactive are those of the source. The rule behind the calls is not given here.

With `COc1cccc(-c2nnn3c2CCC3)c1`, in [1], the viability at 5 µM was 58%.
For `O=[N+]([O-])c1ccc(C#Cc2nnn3c2CCC3)cc1`, in test [1], the viability at 5 µM was 84.1%.
The same measure, in the same setting: as for `COc1cccc(C#Cc2nnn3c2CCCC3)c1`, the figure is 61.9%; as for `c1ccc(-c2nnn3c2CCC3)cc1`, 61.1%; as for `C(#Cc1nnn2c1CCC2)c1ccccc1`, 62.7%.
As to `CCc1ccc(C#Cc2nnn3c2CCCC3)cc1`, the viability at 5 µM in test [1] is 55.7%.
In the case of `C(#Cc1nnn2c1CCCC2)c1ccccc1`, the viability at 5 µM in [1] is 68.7%.
Still for that read-out and setting: as for `Nc1ccccc1C#Cc1nnn2c1CCC2`, the figure is 71.2%; as for `Fc1ccccc1C#Cc1nnn2c1CCCC2`, 78.9%.
The same measure, in the same setting: under `COc1cccc(-c2nnn3c2CCCC3)c1` stands 63.7%; under `Nc1ccccc1-c1nnn2c1CCCC2`, 61%; under `O=[N+]([O-])c1cccc(C#Cc2nnn3c2CCCC3)c1`, 71.3%.
In the case of `COc1ccc(-c2nnn3c2CCC3)cc1`, the viability at 5 µM in test [1] came out at 70.3%.
On the same count and under the same terms, as for `O=[N+]([O-])c1ccc(-c2nnn3c2CCC3)cc1`, the figure is 70%; as for `O=[N+]([O-])c1cccc(-c2nnn3c2CCCC3)c1`, 62%; as for `COc1ccc(C#Cc2nnn3c2CCCC3)cc1`, 73%.
Still for that read-out and setting: as for `c1ccc(-c2nnn3c2CCCC3)cc1`, the figure is 57%; as for `O=[N+]([O-])c1cccc(-c2nnn3c2CCC3)c1`, 52.8%; as for `O=[N+]([O-])c1ccc(-c2nnn3c2CCCC3)cc1`, 52%.
Take `Fc1ccccc1C#Cc1nnn2c1CCC2`: the viability at 5 µM in [1] was determined as 75.2%.
Same read-out and setting: under `O=[N+]([O-])c1cccc(C#Cc2nnn3c2CCC3)c1` stands 88.2%; under `COc1ccc(-c2nnn3c2CCCC3)cc1`, 54%; under `COc1ccc(C#Cc2nnn3c2CCC3)cc1`, 73.2%.
`CCc1ccc(C#Cc2nnn3c2CCC3)cc1`: the viability at 5 µM in [1] worked out at 80.7%.
As to `COc1cccc(C#Cc2nnn3c2CCC3)c1`, the result in test [2], in test [6], in test [7], in [11], in test [12] and in test [13] was Active. The outcome in test [14], in [16], in [19] and in test [23] was Active. For the same compound, the Activity result in test [3] was “Dose-dependent effect”; in [9], “tde”; in [21] it was “Dose-dependent effect”; in test [22] it was “Dose-dependent effect”. Further, the outcome in test [4], in test [5], in test [8], in test [10], in test [15] and in [17] was inactive. Besides, the result in test [18], in [20] and in test [24] was inactive. Moreover, the viability at 5 µM in test [1] was 95.3%.
